From PubChem
HSF1 inh: HSF1 inhibition. NIH3T3-HGL HSE-luciferase, MG132-induced, luminescence 8 h; hits give low values. activity change, negative = inhibition, % at 7.5 µM (by protocol). 300,000 tested, 0.77% active. AID 2098;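 active means more than half of replicate wells show activity change below -50%, luminescence cut by over half; inconclusive means some wells, but at most half, below -50%; inactive means no replicate well below -50%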;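 further: luciferase reports HSF-1 transcriptional activity via heat shock element; 0% = median of DMSO wells and -100% = zero luminescence signal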
AHR activator: activators of human aryl hydrocarbon receptor; AHR-responsive luciferase reporter cells, luminescence; activation, % at 5 µM; 320,000 tested, 2.5% active; in the data active means activation above about 47%;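 further: 0% = vehicle wells and 100% = reference agonist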
PolyA inh: yeast polyadenylation inhibition | S. cerevisiae SKY197-pL101 polyadenylation reporter, beta-gal luminescence; efflux-impaired pdr1/pdr3 knockout yeast; score 100 = 6 SD above DMSO | activity score, % at 12 µM | 300,000 tested, 0.02% active | AID 1875;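 active means lowest replicate activity score at least 50, where 100 means six control SD above control mean; inconclusive means lowest score under 50 but half or more replicates reach 50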;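 further: yeast exposed to compound for 9 h at 30 °C; higher score means more reporter readthrough which indicates perturbed polyadenylation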
STAT3 act: increases IL-6 driven STAT3 reporter signal; AID 871; 190,000 tested, 0.91% active; activation (% of control), % at 5.6 µM; U3A cells, IL-6 STAT3-luciferase reporter, luminescence; 100% = signal with IL-6 EC80 alone;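 active means activation above the screen-wide mean of compound activation plus 3 SD, cut at about 130% in these data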;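 further: 0% = background luminescence of wells with medium and substrate only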
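Material: STAT3-luciferase reporter U3A cells. Controls: IL-6-treated wells, 100% activation. Read-out: % activation versus median of IL-6-stimulated wells. Probe or stimulus: IL-6 stimulus at 33 ng/mL final. Timing: compound 1 h, then IL-6 6 h at 37 °C. Signal: reporter luminescence signal.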
Hsp70 act: Hsp70 transcriptional activation, primary screen. HeLa Hsp70 promoter luciferase reporter, luminescence; scaled: vehicle 0, proteasome-inhibitor control 100%. activation, % at 10 µM. 200,000 tested, 0.04% active. AID 1203;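 active means activation above the mean across all tested compounds plus 3 SD, cutoff set per campaign, cut at about 5.5% in these data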;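 further: 100% = MG132 at 30 µM as the positive control and 0% = DMSO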
PERK inhibitor: human PERK inhibition, primary cell-based screen; Q9NZJ5; CHO PERK-DD fusion, SEAP luminescence translation reporter; inhibition, % at 5.6 µM; 220,000 tested, 0.17% active; AID 1416;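 active means inhibition above the mean inhibition of all tested compounds plus 3 SD, set separately per screening campaign, cut at about 2.9% in these data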;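 further: PERK kinase domain activated by AP20187 dimerizer at 100 nM; 0% = DMSO with dimerizer and 100% = rapamycin at 8.4 µM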
Target sequence (Q9NZJ5 whole entry, looked up, the tested form may be a part): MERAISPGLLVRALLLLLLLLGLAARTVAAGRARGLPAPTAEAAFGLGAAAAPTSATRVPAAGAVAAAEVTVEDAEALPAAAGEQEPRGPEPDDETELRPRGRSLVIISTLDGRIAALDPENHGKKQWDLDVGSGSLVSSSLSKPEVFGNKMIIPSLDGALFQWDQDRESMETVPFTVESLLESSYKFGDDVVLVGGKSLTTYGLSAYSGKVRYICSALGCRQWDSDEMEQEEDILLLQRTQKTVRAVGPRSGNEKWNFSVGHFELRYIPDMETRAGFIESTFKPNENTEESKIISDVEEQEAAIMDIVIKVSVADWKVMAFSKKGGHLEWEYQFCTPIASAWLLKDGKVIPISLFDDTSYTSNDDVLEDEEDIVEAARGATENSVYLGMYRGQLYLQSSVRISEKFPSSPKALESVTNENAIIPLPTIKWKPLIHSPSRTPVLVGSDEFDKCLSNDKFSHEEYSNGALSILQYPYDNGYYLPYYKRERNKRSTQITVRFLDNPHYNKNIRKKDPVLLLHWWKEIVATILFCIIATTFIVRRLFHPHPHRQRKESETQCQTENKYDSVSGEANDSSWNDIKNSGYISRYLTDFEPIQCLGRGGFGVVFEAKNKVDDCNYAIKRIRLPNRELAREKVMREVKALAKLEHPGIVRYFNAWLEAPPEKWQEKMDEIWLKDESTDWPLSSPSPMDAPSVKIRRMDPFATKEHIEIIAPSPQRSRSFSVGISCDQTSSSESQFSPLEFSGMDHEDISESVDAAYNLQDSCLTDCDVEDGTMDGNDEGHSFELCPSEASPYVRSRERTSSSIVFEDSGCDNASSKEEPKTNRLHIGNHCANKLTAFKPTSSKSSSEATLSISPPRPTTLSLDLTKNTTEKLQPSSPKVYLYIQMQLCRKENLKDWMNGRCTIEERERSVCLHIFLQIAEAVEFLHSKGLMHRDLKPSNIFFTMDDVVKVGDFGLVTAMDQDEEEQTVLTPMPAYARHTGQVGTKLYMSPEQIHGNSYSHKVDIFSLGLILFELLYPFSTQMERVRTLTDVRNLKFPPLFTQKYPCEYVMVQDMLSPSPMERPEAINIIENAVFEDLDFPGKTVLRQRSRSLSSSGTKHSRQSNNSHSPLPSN
Numbers without * were called inactive; ? = inconclusive; . = no result given. Shown are actives, neighbours in structure and some others; about 3.6% of the full set was active somewhere.

SMILES	HSF1 inh	AHR activator	PolyA inh	STAT3 act	Hsp70 act	PERK inhibitor
Cc1ccc(C(=O)N2CCCc3ccccc32)c(F)c1F	-5.8	-1.3	-8.0	.	.	.
O=C1/C(=C/c2ccccc2)SC(=S)N1N1C(=O)C2CC2C1=O (configuration not stated)	12.5	-2.8	-40.6	106.8	-0.3	0.8
CCc1ccc(NC(=O)CSc2nnnn2-c2cccnc2)cc1	-8.5	62.7*	3.3	.	.	.
CNC(=O)c1cc2c(s1)-c1ccccc1CC2	22.8	74.6*	-38.4	108.2	-0.2	1.9
Nc1ccccc1C(=O)NCCCN1CCN(c2cccc(Cl)c2)CC1	-13.3	0.5	8.3	.	.	.
Cc1cc(C(=O)Nc2sc(C)c(C)c2C#N)c(C)o1	16.0	76.4*	-1.5	92.9	-0.2	0.5
NC(=NCc1ccc2c(c1)OCO2)NC(=O)c1ccccc1	-12.8	.	-3.2	89.3	-0.1	1.7
CCc1ccccc1NC(=O)Nc1cccs1	8.8	50.0*	-2.7	102.8	0.3	0.9
O=C1OC(Cc2ccccn2)C(=O)C1=C1SCCS1 (configuration not stated)	11.2	60.0*	-10.0	89.9	-0.1	0.4
CCOC(=O)C1=C(N)n2c(s/c(=C/c3ccco3)c2=O)=C(C(=O)OC)C1c1ccco1 (configuration not stated)	8.3	4.2	1.0	85.5	-0.1	0.3
Cc1cc(NC(=O)COc2ccc3ccccc3c2Br)no1	.	11.2	.	.	.	.
O=C(O)CN1C(=O)/C(=C2\C(=O)N(Cc3ccccc3Cl)c3ccccc32)SC1=S	2.3	60.1*	14.1	.	.	.
COc1cc(OC)c(/C=C2\C(=O)Nc3ccccc32)c(OC)c1	.	78.9*	.	.	.	.
CCc1cccc(C)c1NC(=O)CCCSc1nc2ccccc2s1	2.7	17.6	-28.5	110.3	-0.3	-0.8
CCOc1ccccc1C(=O)N(Cc1sccc1C)C1CCS(=O)(=O)C1 (configuration not stated)	-6.9	0.9	23.8	.	.	.
NS(=O)(=O)c1cccc(NC(=O)C(Cc2ccccc2)NC(=O)c2ccccc2)c1 (configuration not stated)	-1.6	4.2	17.8	.	.	.
O=C(Nc1ccccc1)c1cc(Cl)nc2ccccc12	-3.2	49.2*	-20.3	98.3	-0.1	0.7
COc1ccccc1N=Nc1ccc(N)c(C)c1	4.2	59.6*	6.7	.	.	.
CC(=O)OCC(=O)NCC(=O)c1c[nH]c2ccccc12	-60.7*	9.7	-6.9	113.3	-0.5	0.7
Cc1ccccc1NC(=O)COC(=O)c1ccc(S(C)(=O)=O)c([N+](=O)[O-])c1	-93.0*	-1.6	-5.6	101.5	0.4	0.9
CC(=O)Nc1ccc(NC(=O)CSc2nnc3ccc(-c4cccnc4)nn23)cc1	-2.3	12.2	-5.1	.	.	.
COc1cccc(NC(=O)c2cnc[nH]2)c1	0.0	5.8	-15.3	.	.	.
COc1ccc(OC)c(CN2CCN(C(=O)CCC(=O)c3cccs3)CC2)c1	1.4	2.0	-8.6	.	.	.
COc1ccc(CCC(=O)N/N=C(\C)c2ccc3c(c2)OCO3)cc1	-5.1	21.9	-4.7	.	.	.
O=C(Nc1oc2ccc(Cl)cc2c(=O)c1-c1ccc(F)cc1)c1ccco1	-7.9	9.1	-22.0	.	.	.
SMILES	HSF1 inh	AHR activator	PolyA inh	STAT3 act	Hsp70 act	PERK inhibitor
N#CCc1nn(-c2ccccc2)c2ncnc(N)c12	-59.7*	7.8	-11.7	.	.	2.4
COc1ccccc1/C=N\NC(=O)c1ccc(COc2ccc(C)c(C)c2)o1	15.6	48.9*	-5.6	.	.	.
CCOC(=O)N1CCN(C(=O)c2cccn3c(=O)c4cc(Cl)ccc4nc23)CC1	1.7	90.9*	-2.4	102.4	0.1	-0.6
N#Cc1ccc(CN2CCN(C(=O)c3ccc(S(=O)(=O)NCc4ccco4)cc3)CC2)cc1	.	0.0	.	.	.	.
COc1ccc(OC)c(NC(=O)NCCCCc2ccccc2)c1	-4.2	33.3	-10.8	.	.	.
CCC(=O)Nc1cccc(NC(=S)NC(=O)c2ccccc2Cl)c1	12.9	4.7	-8.0	94.1	-0.2	-0.8
COc1ccc(-c2csc3ncnc(N4CCN(c5ccc(OC)cc5)CC4)c23)cc1	-4.3	6.0	-28.2	.	.	.
C(=N/n1c2ccccc2c2ccccc21)/c1ccco1	1.0	51.0*	-15.1	90.7	-0.4	-0.3
O=C(CCl)Nc1ccccc1C(=O)Nc1ccc2c(c1)OCO2	22.0	46.7	-21.0	.	.	0.6
Nc1ccc(CNC(=O)OCC2c3ccccc3-c3ccccc32)cc1	21.6	55.5*	12.0	.	.	.
CN=c1scc(C)n1/N=C/c1ccc(O)cc1	.	-2.9	.	85.1	0.0	2.2
Cc1cccc(NC(=O)COc2ccc(Br)cc2)n1	22.9	77.6*	-10.1	87.1	-0.1	1.6
CC(=O)Nc1ccc2nc(NC(=O)c3ccc([N+](=O)[O-])o3)sc2c1	18.7	57.6*	-0.7	.	.	.
O=C(Nc1nc(-c2ccc(F)cc2)cs1)c1cccc(N2C(=O)CCC2=O)c1	-2.7	48.2*	-15.6	.	.	.
CC1CC(C)CN(c2ncnc3c2cnn3-c2ccc(Cl)cc2)C1 (configuration not stated)	-52.0*	-4.9	-11.8	101.1	-0.1	1.0
Cc1c(C(=O)N2CCN(C3CCS(=O)(=O)C3)CC2)oc2c(F)cccc12 (configuration not stated)	.	14.8	.	.	.	.
Cc1cccc(C)c1NC(=S)/C(=C(\[O-])c1cccs1)[n+]1ccccc1	-10.5	6.9	11.6	91.3	-0.3	0.5
CN1C2C=C3C(C#N)=C(N)C(C#N)(C#N)[C@@H](c4ccc(Cl)cc4)[C@@H]3C1CC2 (some centres not stated)	-2.8	40.3	?	106.7	-0.1	-0.2
COc1ccc2c(c1)-c1c(sn(-c3ccccc3)c1=S)C(C)(C)N2	18.2	3.7	-22.2	97.0	-0.4	1.1
CCS(=O)(=O)c1nc(S(=O)(=O)c2ccc(C)cc2)c(NCCCn2ccnc2)s1	4.8	5.5	-0.1	.	.	.
CS(=O)(=O)c1ncc(Cl)c(C(=O)Nc2ccc3ccccc3c2)n1	-92.7*	.	-77.3	70.2	0.9	0.5
CCn1c2ccccc2c2c3ncc4cccn4c3ccc21	11.2	65.6*	?	.	.	0.7
CN(CCn1ccnc1)Cc1cn(-c2ccccc2)nc1-c1ccc2c(c1)OCO2	2.9	54.5*	11.1	107.6	0.2	0.9
CCOc1cccc(C(=O)Nc2nnc(-c3ccco3)s2)c1	.	48.2*	.	60.9	-0.2	-0.7
CCN1CCN(c2cc(N3CCN(C(=O)c4ccco4)CC3)c3c4c(onc24)-c2ccccc2C3=O)CC1	-2.5	8.8	-9.5	.	.	.
